Screening data from PubChem BioAssay.
NCF1 inh: p47phox/p22phox peptide binding inhibitors, primary screen, biochemical, uHTS, NADPH oxidase regulatory subunit; Neutrophil cytosol factor 1 (Homo sapiens), P14598; fluorescence polarization, 2 h; actives 0.53% (n = 220,000); inhibition, % at 24.7 µM;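 active = inhibition above about 30%, limit read from the data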;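 note: 0% = p47phox with labelled peptide and 100% = labelled peptide alone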
Target sequence (P14598 whole entry, looked up): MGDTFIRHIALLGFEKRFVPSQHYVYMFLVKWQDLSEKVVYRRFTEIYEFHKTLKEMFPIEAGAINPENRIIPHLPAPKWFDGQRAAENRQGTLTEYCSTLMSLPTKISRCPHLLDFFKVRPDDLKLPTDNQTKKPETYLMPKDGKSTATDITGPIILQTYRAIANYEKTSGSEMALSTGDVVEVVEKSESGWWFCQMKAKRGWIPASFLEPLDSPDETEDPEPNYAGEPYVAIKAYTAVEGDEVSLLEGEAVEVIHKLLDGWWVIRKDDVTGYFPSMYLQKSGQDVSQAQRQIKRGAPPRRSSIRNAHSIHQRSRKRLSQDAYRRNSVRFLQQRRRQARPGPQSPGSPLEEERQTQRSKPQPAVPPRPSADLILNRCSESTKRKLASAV
p97 inhibitor: inhibitors of human p97 ATPase, primary screen, biochemical; recombinant p97 ATPase, Kinase-Glo ATP luminescence, 3 h; Transitional endoplasmic reticulum ATPase (Homo sapiens), P55072; inhibition, % at 8 µM; AID 1481, 2009; actives 0.42% (n = 220,000);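 note: 0% = DMSO vehicle and 100% = wells lacking enzyme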
Tb MetRS inh: T. brucei MetRS inhibitors, primary screen, biochemical, luminescence. methionyl-tRNA synthetase (Trypanosoma brucei brucei). purified T. brucei MetRS, ATP depletion, Kinase-Glo luminescence. inhibition, % at 11.9 µM. actives 0.4% (n = 360,000). AID 624268, 2012;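 active = inhibition above a per-plate cutoff of the control wells' mean inhibition plus 3 SD, cut at about 5.5% in these data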;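 note: 0% = DMSO wells median and 100% = median of wells with control inhibitor compound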
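Dosing: 11.9 µM compound single dose, 0.9% DMSO; Assay system: purified T. brucei MetRS enzyme; Measured by: Kinase-Glo luciferase luminescence reporting remaining unconsumed ATP; Schedule: 15 min plus 2 h at 25 °C.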
14-3-3 Bad PPI: inhibitors of 14-3-3 zeta/Bad binding, primary screen, biochemical, TR-FRET, bovine 14-3-3 zeta | 14-3-3 protein zeta/delta (Bos taurus), P63103 | TR-FRET 14-3-3zeta/Dy647-pBad peptide displacement, 1 h | inhibition, % at 21.7 µM | actives 0.71% (n = 220,000) | AID 781, 2007;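 active = inhibition above about 70%, limit read from the data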;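 note: 0% = full 14-3-3 plus peptide FRET controls and 100% = background without 14-3-3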
SUMO HTRF inh: inhibitors of in vitro SUMOylation cascade, primary screen, biochemical, HTRF, uHTS. HTRF SUMOylation assay, SAE1/SAE2 + UBC9. actives 0.36% (n = 290,000). inhibition, % at 35 µM. SUMO-conjugating enzyme UBC9 (Homo sapiens), P63279; in the data active = inhibition above about 50%, passing the limit was not always enough
eIF4E-4G inh: eIF4E–eIF4G protein interaction inhibitors, primary screen, biochemical, uHTS, TR-FRET, eIF4GI fragment; Eukaryotic translation initiation factor 4E (Mus musculus) + Eukaryotic translation …; TR-FRET eIF4E-eIF4GI(517-606) binding, 2 h; inhibition, % at 21.7 µM; actives 0.37% (n = 220,000); AID 782, 2007;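 active = inhibition above about 30%, limit read from the data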;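 note: 0% = full FRET control wells and 100% = background wells lacking eIF4GI fragment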
Tb MetRS conf: T. brucei MetRS inhibitors, confirmation, biochemical, luminescence; shares compounds with Tb MetRS inh; T. brucei MetRS enzyme, luminescence (ATP depletion); inhibition, % at 11.9 µM; actives 93% (n = 1,400); AID 624412, 2012; in the data active = inhibition above about 7%
Jurkat cytotox: Jurkat T cell cytotoxicity, cytotoxicity control for T. brucei MetRS inhibitor project, luminescence, high throughput. AID 624413, 2012. actives 12% (n = 1,400). shares compounds with Tb MetRS inh. Jurkat cells viability, ATP luminescence. inhibition, % at 8.3 µM;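 note: 0% = vehicle and 100% = reference inhibitor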
Tb MetRS inh FP: T. brucei MetRS inhibitors, orthogonal assay for T. brucei MetRS inhibitor project, biochemical, fluorescence polarization | shares compounds with Tb MetRS inh | purified T. brucei MetRS | inhibition, % at 11.9 µM | actives 44% (n = 1,400) | AID 651607, 2012; in the data active = inhibition above about 17%;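 note: 0% = vehicle wells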
The depositor's hits bear a star; · = not tested or not shown. This is a sample that favours compounds with a hit; in the whole collection about 1.6% have one here. Cut-off read from the data, not from the text of the source, unless noted: active = inhibition above about 15%; inactive = the rest.

SMILES	NCF1 inh	p97 inhibitor	Tb MetRS inh	14-3-3 Bad PPI	SUMO HTRF inh	eIF4E-4G inh	Tb MetRS conf	Jurkat cytotox	Tb MetRS inh FP
O=C(O)c1cc(-c2ccccc2)n(-c2ccc(Cl)cc2Cl)n1	·	·	0	·	-4	·	·	·	·
O=C1CC(c2ccccc2)CC2=C1C1(CCCC1)N=C(Nc1nc3ccccc3o1)N2 (centres undefined)	·	·	-1	·	·	·	·	·	·
CCCCn1c(N)c(N(CCOC)C(=O)COC(=O)c2cc(CCC)c(C)s2)c(=O)[nH]c1=O	·	·	0	·	·	·	·	·	·
COC(=O)C1=C(N)Oc2cc(C)n(Cc3cccnc3)c(=O)c2C1c1cc(OC)ccc1OC (centres undefined)	-5	-1	40*	-2	7	-4	6.1*	2	4
O=S(=O)(NCc1ccc(Cl)cc1Cl)c1ccc(N2CCOCC2)nc1	-12	4	6.9*	4	7	4	14*	-3	3
COc1ccc([C@H]2CC(=O)C=C(c3cccc(NC(C)=O)c3)C2)cc1	·	·	0	·	·	·	·	·	·
O=C(c1ccncc1)c1ccc(N2CCN(C3CC(=O)N(Cc4ccccc4)C3=O)CC2)cc1 (centres undefined)	-8	-4	15*	0	14	1	28*	13	6
